Active and inactive are the calls of the source. No cut-off for these calls is given here. Non-standard residues stand in square brackets, D forms with d. Residues, ends and D or L forms follow the SMILES beside them. dTrp(2-Me) = Cc1[nH]c2ccccc2c1C[C@@H](N)C(=O)O
Tests used:
[1] = molecular target: T1, Platelet glycoprotein 4 (Homo sapiens, UniProt P16671); assay: Antagonist activity at human CD36-oxLDL binding at 10 ug/mL after 2 hrs by ELISA
[2] = molecular target: T1, Platelet glycoprotein 4; assay: Antagonist activity at human CD36-oxLDL binding after 2 hrs by ELISA
In short: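 Plate wells coated with oxLDL at 4 °C for 8–12 h, washed with PBS and blocked in PBS/1% BSA for 1–2 h at 4 °C. His-tagged CD36 or vector control protein added for 1 h at 4 °C, then compound or hexarelin, incubated 2 h.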

[3] = molecular target: T1, Platelet glycoprotein 4; assay: Antagonist activity at human CD36 expressed in insect Sf9 cells assessed as inhibition of DiL-acetylated LDL uptake at 10 ug/ml after 5 hrs by fluorometric analysis; type: functional
In short: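 Sf9 cells in Grace's medium with 10% heat-inactivated FBS at 27 °C, plated at 6.0×10⁵ cells/well, infected 1 h with recombinant hCD36 or wild-type baculovirus, then refed. After two days, washed into Grace/0.5% BSA. Compound added from DMSO for 1 h at 27 °C, then DiI-AcLDL.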

[4] = molecular target: T1, Platelet glycoprotein 4; assay: Antagonist activity at human CD36-oxLDL binding at 10 uM after 2 hrs by ELISA

T1 sequence (P16671 whole entry): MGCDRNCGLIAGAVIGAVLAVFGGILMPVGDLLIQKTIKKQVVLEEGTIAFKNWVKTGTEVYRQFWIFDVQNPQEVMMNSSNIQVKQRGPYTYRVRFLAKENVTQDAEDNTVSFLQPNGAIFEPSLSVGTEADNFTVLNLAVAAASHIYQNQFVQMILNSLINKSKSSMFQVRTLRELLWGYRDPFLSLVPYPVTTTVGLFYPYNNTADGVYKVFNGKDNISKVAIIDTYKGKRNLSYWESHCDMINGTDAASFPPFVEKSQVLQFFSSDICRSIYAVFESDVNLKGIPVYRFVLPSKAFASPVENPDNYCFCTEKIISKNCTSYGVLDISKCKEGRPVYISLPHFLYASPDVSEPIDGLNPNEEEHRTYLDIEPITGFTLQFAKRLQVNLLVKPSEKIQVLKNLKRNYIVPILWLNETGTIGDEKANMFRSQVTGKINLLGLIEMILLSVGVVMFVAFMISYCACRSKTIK

SMILES | inhibition [1] | IC50 [2] | inhibition [3] | inhibition [4]
COc1ccc2cc[n+](CCc3ccc(F)cc3)cc2c1O | 29.6% | – | – | –
Oc1ccc2cc[n+](CCc3cccc(C(F)(F)F)c3)cc2c1 | 48.4% | 3.39 µM | Active | –
COc1ccc(CC[n+]2ccc3ccc(OC)c(O)c3c2)cc1 | < 10% | – | – | –
COc1ccc2cc[n+](CCc3cccc(F)c3)cc2c1OC | 52.1% | 6.9 µM | Active | –
COc1ccc2cc[n+](CCc3ccccc3C)cc2c1O | 11.5% | – | – | –
COc1cc2c[n+](CCc3ccc(F)cc3)ccc2cc1O | 42.4% | 5.99 µM | Active | –
COc1cc2c[n+](CCc3ccc(Cl)cc3)ccc2cc1O | < 10% | – | – | –
COc1ccc(CC[n+]2ccc3ccc(O)cc3c2)cc1 | 28.7% | – | – | –
COc1ccc(CC[n+]2ccc3cc(O)c(OC)cc3c2)cc1 | 76.3% | – | Active | –
COc1ccc2cc[n+](CCc3ccccc3)cc2c1OC | < 10% | – | – | –
COc1ccc2cc[n+](CCc3ccccc3C)cc2c1OC | 46.6% | 4.36 µM | Active | –
COc1cc2c[n+](CCc3cccc(F)c3)c(O)cc2cc1O | < 10% | – | – | –
COc1cc2cc[n+](CCc3ccc(Cl)cc3)cc2cc1OC | < 10% | – | – | –
COc1cc2c[n+](CCc3ccccc3)ccc2cc1O | 31% | – | – | –
COc1ccc2cc[n+](CCc3ccc(Cl)cc3)cc2c1OC | 25.4% | – | – | –
COc1ccc2cc[n+](CCc3ccccc3)cc2c1O | 77.9% | 0.633 µM | Active | –
COc1cc2c[n+](CCc3cccc(Cl)c3)ccc2cc1O | 33.6% | – | – | –
Oc1ccc2cc[n+](CCc3ccccc3F)cc2c1 | 21.7% | – | – | –
COc1cc2cc[n+](CCc3cccc(C(F)(F)F)c3)cc2cc1OC | < 10% | – | – | –
COc1ccc(CC[n+]2ccc3cc(OC)c(OC)cc3c2)cc1 | 28.6% | – | – | –
COc1ccc2cc[n+](CCc3ccccc3)cc2c1 | 47.4% | – | – | –
COc1cc2cc[n+](CCc3ccccc3)cc2cc1OC | 10% | – | – | –
COc1cc2c[n+](CCc3ccccc3C)c(O)cc2cc1O | < 10% | – | – | –
Cc1[nH]c2ccccc2c1C[C@@H](NC(=O)[C@@H](N)Cc1c[nH]cn1)C(=O)N[C@@H](C)C(=O)N[C@@H](Cc1c[nH]c2ccccc12)C(=O)N[C@H](Cc1ccccc1)C(=O)N[C@@H](CCCCN)C(N)=O (H-H[dTrp(2-Me)]AW[dF]K-NH2) | – | – | – | 37.6%
Oc1ccc2cc[n+](CCc3ccccc3)cc2c1 | < 10% | – | – | –
COc1cc2c[n+](CCc3cccc(Cl)c3)c(O)cc2cc1O | 33.2% | – | – | –
COc1cc2cc[n+](CCc3cccc(F)c3)cc2cc1OC | 20.9% | – | – | –

Reference: ChEMBL document CHEMBL1759902, “Synthesis and structure-activity relationship of N-(2-arylethyl) isoquinoline derivatives as human scavenger receptor CD36 antagonists” (Eur J Med Chem, 2011)
